Laboratory results: ChEMBL document CHEMBL1153357, “Rational design and synthesis of potent and long-lasting glutamic acid-based dipeptidyl peptidase IV inhibitors” (Bioorg Med Chem Lett, 2009)
Calls of active or inactive are those of the source. No cut-off for these calls is given here.

How the values were obtained:
Dipeptidyl peptidase 2 = Dipeptidyl peptidase 2 (Homo sapiens, UniProt Q9UHL4); test: Inhibition of DPP2
[1] = Inhibition of FAP
In short: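 Enzyme inhibition IC50 is reported as the mean of at least three experiments, with standard deviations of ±40%.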

Dipeptidyl peptidase 4 = Dipeptidyl peptidase 4 (Homo sapiens, UniProt P27487)
Dipeptidyl peptidase 8 = Dipeptidyl peptidase 8 (Homo sapiens, UniProt Q6V1X1); test: Inhibition of DPP8
[2] = Stability to the compound assessed as half life in phosphate buffer at pH 7.4; type: physicochemical
Mus musculus = test: Reduction in glucose excursion in C57BL/6 mouse at 3 mg/kg, po measured up to 120 mins by oral glucose tolerance test; type: functional, organism-based; set-up: dose 3 mg/kg
In short: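 C57BL/6j mice (n = 6) received the compound orally at 3 mpk, with water as the control, 30 min before a glucose load of 3 g/kg.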

Rattus norvegicus [3] = test: Inhibition of plasma DPP4 in Wistar rat at 3 mg/kg, po measured 30 mins to 4 hrs; settings: read-out: INH
Rattus norvegicus [4] = test: Inhibition of plasma DPP4 in Wistar rat at 3 mg/kg, po measured after 8 hrs; settings: read-out: INH

Sequence of Dipeptidyl peptidase 4 (P27487 whole entry): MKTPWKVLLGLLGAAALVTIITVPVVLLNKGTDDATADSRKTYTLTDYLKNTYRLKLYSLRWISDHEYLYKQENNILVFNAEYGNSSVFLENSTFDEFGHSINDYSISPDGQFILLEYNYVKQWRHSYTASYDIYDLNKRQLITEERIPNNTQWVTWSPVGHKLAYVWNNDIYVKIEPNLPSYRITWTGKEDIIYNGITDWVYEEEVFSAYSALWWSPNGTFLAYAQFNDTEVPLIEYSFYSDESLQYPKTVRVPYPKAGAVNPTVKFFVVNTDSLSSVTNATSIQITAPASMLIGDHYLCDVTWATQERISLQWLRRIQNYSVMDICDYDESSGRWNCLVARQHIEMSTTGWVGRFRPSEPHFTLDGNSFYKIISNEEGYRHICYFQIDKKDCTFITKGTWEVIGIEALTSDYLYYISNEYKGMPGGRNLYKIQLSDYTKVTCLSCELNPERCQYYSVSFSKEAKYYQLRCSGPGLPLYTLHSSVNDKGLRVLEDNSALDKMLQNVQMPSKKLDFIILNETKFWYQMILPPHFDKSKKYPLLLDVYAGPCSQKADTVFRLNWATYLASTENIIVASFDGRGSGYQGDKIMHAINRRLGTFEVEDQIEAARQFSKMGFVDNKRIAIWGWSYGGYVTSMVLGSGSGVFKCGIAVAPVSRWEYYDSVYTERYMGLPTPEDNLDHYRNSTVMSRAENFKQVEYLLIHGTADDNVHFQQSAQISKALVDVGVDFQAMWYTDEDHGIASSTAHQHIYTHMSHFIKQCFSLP
Sequence of Dipeptidyl peptidase 8 (Q6V1X1 whole entry): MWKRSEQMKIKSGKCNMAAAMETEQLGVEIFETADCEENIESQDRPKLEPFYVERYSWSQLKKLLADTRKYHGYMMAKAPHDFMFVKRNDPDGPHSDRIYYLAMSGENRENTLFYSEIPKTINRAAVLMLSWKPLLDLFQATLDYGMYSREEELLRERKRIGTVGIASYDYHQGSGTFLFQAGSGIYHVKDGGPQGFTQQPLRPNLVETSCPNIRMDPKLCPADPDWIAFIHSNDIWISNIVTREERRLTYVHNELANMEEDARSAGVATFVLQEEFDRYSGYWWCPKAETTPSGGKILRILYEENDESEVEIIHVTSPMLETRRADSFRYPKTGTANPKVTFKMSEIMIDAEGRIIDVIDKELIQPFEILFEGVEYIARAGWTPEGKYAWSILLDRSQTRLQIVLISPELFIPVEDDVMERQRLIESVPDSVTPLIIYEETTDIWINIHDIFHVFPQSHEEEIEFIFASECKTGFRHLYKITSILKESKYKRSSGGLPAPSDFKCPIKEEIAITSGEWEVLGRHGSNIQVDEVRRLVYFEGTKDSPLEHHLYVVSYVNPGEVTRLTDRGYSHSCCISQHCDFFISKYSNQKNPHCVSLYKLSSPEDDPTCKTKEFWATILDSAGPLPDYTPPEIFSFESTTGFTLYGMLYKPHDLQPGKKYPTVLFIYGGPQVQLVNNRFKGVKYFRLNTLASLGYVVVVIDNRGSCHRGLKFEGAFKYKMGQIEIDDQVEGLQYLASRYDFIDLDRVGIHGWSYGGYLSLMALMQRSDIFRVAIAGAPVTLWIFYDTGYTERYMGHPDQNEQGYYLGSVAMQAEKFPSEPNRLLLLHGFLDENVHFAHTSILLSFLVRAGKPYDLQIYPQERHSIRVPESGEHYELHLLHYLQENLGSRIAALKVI

What does the source list for `N#C[C@@H]1CCCN1C(=O)[C@@H](N)CC(=O)N1Cc2ccccc2C1`?
IC50 (Dipeptidyl peptidase 2): > 20 µM; IC50 [1]: > 20 µM

Which IC50 (Dipeptidyl peptidase 4) does the source give for `CC(C)(CC(=O)N1CCc2ccsc2C1)[C@H](N)C(=O)N1CCC[C@H]1C#N` here?
Its IC50 is 0.025 µM.

And the IC50 (Dipeptidyl peptidase 2)?
Its IC50 is greater than 20 µM.

And the IC50 [1]?
The IC50 was greater than 20 µM.

Which results are given for `N#C[C@@H]1CCCN1C(=O)[C@@H](N)CCC(=O)N1CCOCC1`?
IC50 (Dipeptidyl peptidase 4): 0.017 µM; IC50 (Dipeptidyl peptidase 2): > 20 µM; IC50 [1]: > 20 µM

With `CC(C)(CC(=O)N1CCn2c(nnc2C(F)(F)F)C1)[C@H](N)C(=O)N1CCC[C@H]1C#N` as the compound, how does the IC50 (Dipeptidyl peptidase 4) read?
The IC50 was 0.012 µM.

And the IC50 (Dipeptidyl peptidase 2)?
Its IC50 is greater than 20 µM.

And the IC50 [1]?
Its IC50 is greater than 20 µM.

With `N#C[C@@H]1CCCN1C(=O)[C@@H](N)CCC(=O)N1CCSC1` as the compound, how does the IC50 (Dipeptidyl peptidase 4) read?
The IC50 was 0.01 µM.

And the IC50 (Dipeptidyl peptidase 2)?
The IC50 was greater than 20 µM.

And the IC50 [1]?
Its IC50 is 8.3 µM.

Which results are given for `N[C@@H](CCC(=O)N1Cc2ccccc2C1)C(=O)N1CCSC1`?
IC50 (Dipeptidyl peptidase 4): 1.6 µM; IC50 (Dipeptidyl peptidase 8): > 20 µM; IC50 (Dipeptidyl peptidase 2): > 20 µM; IC50 [1]: 12 µM

With `CC[C@H](CC(=O)N1CCn2c(nnc2C(F)(F)F)C1)[C@H](N)C(=O)N1CCC[C@H]1C#N` as the compound, how does the IC50 (Dipeptidyl peptidase 4) read?
The IC50 was 0.031 µM.

What about the IC50 (Dipeptidyl peptidase 2) of the same compound?
The IC50 was greater than 20 µM.

And the IC50 [1]?
The IC50 was greater than 20 µM.

With `CC(C)(CC(=O)N1Cc2ccccc2C1)[C@H](N)C(=O)N1CCC[C@H]1C#N` as the compound, how does the IC50 (Dipeptidyl peptidase 4) read?
The IC50 was 0.012 µM.

What about the IC50 (Dipeptidyl peptidase 2) of the same compound?
Its IC50 is greater than 20 µM.

And the IC50 [1]?
The IC50 was greater than 20 µM.

What does the source list for `CC(C)(CC(=O)N1CCn2nc(C(F)(F)F)nc2C1)[C@H](N)C(=O)N1CCC[C@H]1C#N`?
IC50 (Dipeptidyl peptidase 4): 0.031 µM; IC50 (Dipeptidyl peptidase 2): > 20 µM; IC50 [1]: > 20 µM

For `N#C[C@@H]1CCCN1C(=O)[C@@H](N)CCC(=O)N1CCc2ccccc2C1`, which IC50 [1] is on record?
The IC50 was 8.8 µM.

Which results are given for `C[C@H](CC(=O)N1CCn2c(nnc2C(F)(F)F)C1)[C@H](N)C(=O)N1CCC[C@H]1C#N`?
IC50 (Dipeptidyl peptidase 2): > 20 µM; IC50 [1]: 7.1 µM

For `C[C@@H]1CCCN1C(=O)CC(C)(C)[C@H](N)C(=O)N1CCC[C@H]1C#N`, which IC50 (Dipeptidyl peptidase 4) is on record?
Its IC50 is 0.013 µM.

What about the IC50 (Dipeptidyl peptidase 2) of the same compound?
Its IC50 is greater than 20 µM.

And the IC50 [1]?
The IC50 was greater than 20 µM.

Which IC50 [1] does the source give for `N#CC1CCCN1C(=O)[C@@H](N)CCC(=O)N1Cc2ccccc2C1` (single isomer, unassigned) here?
Its IC50 is 1.2 µM.

For `N#C[C@@H]1CCCN1C(=O)[C@@H](N)CCC(=O)Nc1ccccc1`, which IC50 (Dipeptidyl peptidase 4) is on record?
Its IC50 is 0.037 µM.

Which IC50 [1] does the source give for `COc1cc2c(cc1OC)C(C(C)C)N(C(=O)CC[C@H](N)C(=O)N1CCC[C@H]1C#N)CC2` (some centres undefined) here?
Its IC50 is 6.1 µM.

For `N[C@@H](CC(=O)N1CCn2c(nnc2C(F)(F)F)C1)Cc1cc(F)c(F)cc1F` [SITAGLIPTIN], which IC50 [1] is on record?
Its IC50 is greater than 20 µM.

With `N#C[C@@H]1CCCN1C(=O)[C@@H](N)CCC(=O)N1CCN(C(=O)C(F)(F)F)CC1` as the compound, how does the IC50 (Dipeptidyl peptidase 4) read?
The IC50 was 0.008 µM.

What about the IC50 (Dipeptidyl peptidase 2) of the same compound?
The IC50 was greater than 20 µM.

And the IC50 [1]?
Its IC50 is 19 µM.

Which IC50 [1] does the source give for `N#C[C@@H]1CCCN1C(=O)[C@@H](N)CCC(=O)N1Cc2ccccc2C1` here?
Its IC50 is 1.2 µM.

Which IC50 [1] does the source give for `N#C[C@@H]1CCCN1C(=O)[C@@H](N)CCC(=O)N1CCc2ccsc2C1` here?
Its IC50 is 7.5 µM.

Which IC50 (Dipeptidyl peptidase 2) does the source give for `COC[C@@H]1CCCN1C(=O)CC(C)(C)[C@H](N)C(=O)N1CCC[C@H]1C#N.O=C(O)C(F)(F)F` here?
Its IC50 is greater than 20 µM.

What about the IC50 [1] of the same compound?
The IC50 was greater than 20 µM.

What about the half-life [2] of the same compound?
The half-life was greater than 168 h.

And the Activity (Mus musculus)?
The Activity was “Active”.

What about the inhibition in vivo at 3 mg/kg (Rattus norvegicus [3]) of the same compound?
Its inhibition in vivo at 3 mg/kg is greater than 80%.

What about the inhibition in vivo at 3 mg/kg (Rattus norvegicus [4]) of the same compound?
Its inhibition in vivo at 3 mg/kg is greater than 60%.

Which IC50 [1] does the source give for `N#C[C@@H]1CCCN1C(=O)[C@@H](N)CCC(=O)N1CCc2nc(-c3ccc(F)cc3)sc2C1` here?
The IC50 was 2.3 µM.

With `N#C[C@@H]1CCCN1C(=O)CNC12CC3CC(CC(O)(C3)C1)C2` [VILDAGLIPTIN] as the compound, how does the IC50 [1] read?
The IC50 was greater than 20 µM.

What about the Activity (Mus musculus) of the same compound?
The Activity was “Active”.

What about the inhibition in vivo at 3 mg/kg (Rattus norvegicus [3]) of the same compound?
The inhibition in vivo at 3 mg/kg was greater than 80%.

What about the inhibition in vivo at 3 mg/kg (Rattus norvegicus [4]) of the same compound?
The inhibition in vivo at 3 mg/kg was greater than 60%.

For `N#C[C@@H]1CCCN1C(=O)[C@@H](N)CCC(=O)N1CCn2nc(C(F)(F)F)nc2C1`, which IC50 (Dipeptidyl peptidase 4) is on record?
Its IC50 is 0.009 µM.

And the IC50 (Dipeptidyl peptidase 2)?
Its IC50 is greater than 20 µM.

What about the IC50 [1] of the same compound?
The IC50 was greater than 20 µM.

With `COC[C@H]1CCCN1C(=O)CC[C@H](N)C(=O)N1CCC[C@H]1C#N` as the compound, how does the IC50 (Dipeptidyl peptidase 4) read?
Its IC50 is 0.022 µM.

What about the IC50 (Dipeptidyl peptidase 2) of the same compound?
Its IC50 is greater than 20 µM.

What about the IC50 [1] of the same compound?
The IC50 was 21 µM.

What does the source list for `N#C[C@@H]1CCCN1C(=O)[C@@H](N)CCC(=O)N1CCCC1`?
IC50 (Dipeptidyl peptidase 4): 0.007 µM; IC50 (Dipeptidyl peptidase 2): > 20 µM; IC50 [1]: 11 µM

With `N#C[C@@H]1CCCN1C(=O)[C@@H](N)CCC(=O)N1CCn2c(nnc2C(F)(F)F)C1` as the compound, how does the IC50 [1] read?
The IC50 was greater than 20 µM.

With `N#C[C@@H]1CCCN1C(=O)[C@@H](N)CCCC(=O)N1Cc2ccccc2C1` as the compound, how does the IC50 [1] read?
The IC50 was 0.054 µM.

Which results are given for `N#C[C@@H]1CCCN1C(=O)[C@@H](N)CCC(=O)N1CCCCC1`?
IC50 (Dipeptidyl peptidase 4): 0.015 µM; IC50 (Dipeptidyl peptidase 2): > 20 µM; IC50 [1]: > 20 µM

Which results are given for `N#C[C@@H]1CCCN1C(=O)[C@@H](N)CCC(=O)NC1CCCC1`?
IC50 (Dipeptidyl peptidase 4): 0.011 µM; IC50 (Dipeptidyl peptidase 2): > 20 µM; IC50 [1]: > 20 µM

For `N#C[C@@H]1CCCN1C(=O)[C@@H](N)CCC(=O)N1CCN(c2ccncc2)CC1`, which IC50 [1] is on record?
Its IC50 is 0.47 µM.

For `N#C[C@@H]1CCCN1C(=O)[C@@H](N)CCC(=O)N1CCn2cc(C(F)(F)F)nc2C1`, which IC50 [1] is on record?
The IC50 was 14 µM.

With `N#C[C@@H]1CCCN1C(=O)[C@@H](N)CCC(=O)N1CCn2cnnc2C1` as the compound, how does the IC50 (Dipeptidyl peptidase 4) read?
Its IC50 is 0.007 µM.

What about the IC50 (Dipeptidyl peptidase 2) of the same compound?
The IC50 was greater than 20 µM.

And the IC50 [1]?
The IC50 was greater than 20 µM.

Which IC50 (Dipeptidyl peptidase 4) does the source give for `CCOC(=O)N1CCN(C(=O)CC[C@H](N)C(=O)N2CCC[C@H]2C#N)CC1` here?
The IC50 was 0.031 µM.

And the IC50 (Dipeptidyl peptidase 2)?
Its IC50 is greater than 20 µM.

And the IC50 [1]?
Its IC50 is 3.1 µM.

For `CC(C)(CC(=O)N1CCc2ccccc2C1)[C@H](N)C(=O)N1CCC[C@H]1C#N`, which IC50 (Dipeptidyl peptidase 4) is on record?
Its IC50 is 0.016 µM.

And the IC50 (Dipeptidyl peptidase 2)?
Its IC50 is greater than 20 µM.

And the IC50 [1]?
The IC50 was greater than 20 µM.

For `COC[C@@H]1CCCN1C(=O)CC[C@H](N)C(=O)N1CCC[C@H]1C#N`, which IC50 (Dipeptidyl peptidase 4) is on record?
The IC50 was 0.007 µM.

What about the IC50 (Dipeptidyl peptidase 2) of the same compound?
The IC50 was greater than 20 µM.

And the IC50 [1]?
The IC50 was 20 µM.
